According to ChEMBL document CHEMBL2417509, “Synthesis and biological evaluation of prodigiosene conjugates of porphyrin, estrone and 4-hydroxytamoxifen” (2013):
Activity calls are given as the source filed them. No cut-off for these calls is given here.

Test system: MCF7
Assay: Cytotoxicity against human ER positive MCF7 cells assessed as cell viability at 1 uM after 72 hrs by MTT assay
Format: functional, cell-based
In short: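 Lines kept in DMEM with 10% fetal bovine serum and 1% penicillin/streptomycin at 37 °C, 5% CO2. Compound applied at 1 µM for 72 h, then standard MTT reduction read-out. Viability given as mean percentage of formazan formed by treated cells relative to mock-treated cells (0.1% DMSO). Run in quadruplicate, standard error, Student's t-test.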

Row | SMILES | Activity
1 | COc1cc(-c2ccc[nH]2)[nH]c1/C=C1\N=C(C)C(C(=O)CCCCC(=O)Oc2ccc3c(c2)CC[C@@H]2[C@@H]3CC[C@]3(C)C(=O)CC[C@@H]23)=C1C | inactive
2 | COc1cc(-c2ccc[nH]2)[nH]c1/C=C1\N=C(C)C(C(=O)CCCCCCCCC(=O)Oc2ccc3c(c2)CC[C@@H]2[C@@H]3CC[C@]3(C)C(=O)CC[C@@H]23)=C1C | inactive
